Experimental data taken from ChEMBL document CHEMBL4017519, “Development of (4-Cyanophenyl)glycine Derivatives as Reversible Inhibitors of Lysine Specific Demethylase 1” (J Med Chem, 2017).
Calls of active or inactive are those of the source. No cut-off for these calls is given here.

What was measured:
[1] = target: T1, Lysine-specific histone demethylase 1A (Homo sapiens, UniProt O60341); assay: Inhibition of N-terminal truncated human LSD1 (151 to 852 residues) expressed in Escherichia coli after 30 mins using histone H3(1-21)K4(Me1) biotin peptide as substrate by TR-FRET assay
[2] = target: T1, Lysine-specific histone demethylase 1A; assay: Binding affinity to LSD1 (unknown origin) by SPR analysis
[3] = target: T1, Lysine-specific histone demethylase 1A; assay: Competitive binding affinity to LSD1 (unknown origin) in presence of tranylcypromine
[4] = target: T1, Lysine-specific histone demethylase 1A; assay: Inhibition of LSD1 in human THP1 cells assessed as induction of CD86 expression at 50 uM after 48 hrs by flow cytometric analysis; assay type: cell-based
In short: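 THP-1 AML cells grown in RPMI with 10% FBS and 2 mM L-glutamine, exposed to compound or DMSO vehicle at 50 μM for 48 h at 1×10^5 cells/ml. Cells were pelleted and stained with CD86-PerCP EF710 antibody in phenol red-free RPMI with 5 mM EDTA and 2% BSA for 10 min at 4 °C, then washed and analysed by flow cytometry.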

[5] = Efflux ratio of apparent permeability in human Caco2 cells; assay type: ADME, cell-based; settings: Caco-2
[6] = Apparent permeability across apical to basolateral side in human Caco2 cells; assay type: ADME, cell-based; settings: Caco-2
[7] = target: T1, Lysine-specific histone demethylase 1A; assay: Inhibition of LSD1 in human THP1 cells assessed as induction of CD86 expression after 48 hrs by flow cytometric analysis; assay type: cell-based
[8] = target: Voltage-gated inwardly rectifying potassium channel KCNH2 (Homo sapiens, UniProt Q12809); assay: Inhibition of human hERG by patch clamp method
Liver = assay: Intrinsic clearance in mouse liver microsomes assessed per […]; assay type: ADME, microsome
[9] = Half life in mouse liver microsomes; assay type: ADME, microsome
THP-1 [10] = assay: Induction of apoptosis in human THP1 cells at 10 uM after 4 days by Annexin V-perCP EF710/7AAD double staining based FACS analysis; assay type: functional, cell-based
In short: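 THP-1 cells in liquid culture with 10 μM compound or vehicle for 4 days, then stained with an Annexin V/7-AAD kit per manufacturer and analysed by flow cytometry. Early apoptotic = Annexin V-pos/7-AAD-neg; apoptotic = Annexin V-pos/7-AAD-pos. One-way ANOVA with Dunnett's tests.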

THP-1 [11] = assay: Anticlonogenic activity against human THP1 cells at 10 uM after 7 days; assay type: functional, cell-based
MV4-11 = assay: Anticlonogenic activity against human MV4-11 cells at 10 uM after 7 days; assay type: functional, cell-based
Homo sapiens = organism: Homo sapiens; assay: Selectivity ratio of IC50 for human ERG to IC50 for N-terminal truncated human LSD1 (151 to 852 residues) expressed in Escherichia coli

Chain of Voltage-gated inwardly rectifying potassium channel KCNH2 (Q12809 whole entry): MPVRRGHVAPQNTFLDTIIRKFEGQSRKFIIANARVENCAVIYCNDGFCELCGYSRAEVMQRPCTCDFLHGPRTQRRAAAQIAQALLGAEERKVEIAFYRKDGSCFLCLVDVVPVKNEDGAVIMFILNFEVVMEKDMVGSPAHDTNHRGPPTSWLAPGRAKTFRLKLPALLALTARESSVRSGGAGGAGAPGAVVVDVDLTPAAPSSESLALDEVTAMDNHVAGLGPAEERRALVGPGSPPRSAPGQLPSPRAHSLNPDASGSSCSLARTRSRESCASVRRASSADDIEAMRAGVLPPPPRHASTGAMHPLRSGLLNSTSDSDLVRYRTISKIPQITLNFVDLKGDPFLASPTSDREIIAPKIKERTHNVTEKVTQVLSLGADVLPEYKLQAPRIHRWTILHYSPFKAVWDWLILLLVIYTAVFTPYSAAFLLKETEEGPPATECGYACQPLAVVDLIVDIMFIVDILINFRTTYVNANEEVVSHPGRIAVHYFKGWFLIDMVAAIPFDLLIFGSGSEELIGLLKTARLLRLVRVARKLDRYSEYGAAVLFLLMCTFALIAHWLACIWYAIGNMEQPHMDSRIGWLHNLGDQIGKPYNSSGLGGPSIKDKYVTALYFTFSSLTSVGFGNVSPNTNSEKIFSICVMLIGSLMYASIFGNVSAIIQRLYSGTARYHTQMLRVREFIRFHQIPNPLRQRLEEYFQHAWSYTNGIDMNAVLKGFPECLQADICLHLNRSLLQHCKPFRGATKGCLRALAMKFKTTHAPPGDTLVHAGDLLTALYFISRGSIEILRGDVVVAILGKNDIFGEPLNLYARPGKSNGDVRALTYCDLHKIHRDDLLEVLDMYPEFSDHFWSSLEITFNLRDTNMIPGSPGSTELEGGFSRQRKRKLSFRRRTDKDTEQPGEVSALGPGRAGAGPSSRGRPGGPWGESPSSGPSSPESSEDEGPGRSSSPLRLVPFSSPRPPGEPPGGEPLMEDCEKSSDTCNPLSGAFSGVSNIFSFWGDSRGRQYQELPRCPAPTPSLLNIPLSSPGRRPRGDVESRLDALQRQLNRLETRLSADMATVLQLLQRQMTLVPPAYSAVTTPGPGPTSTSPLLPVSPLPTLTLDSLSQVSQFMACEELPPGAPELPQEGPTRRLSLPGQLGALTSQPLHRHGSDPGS

IC50 [1] [nM]	Kd [2] [nM]	SMILES	further results
7500	2900	CNC1CCN(C(=O)CN(c2ccc(C#N)cc2)S(=O)(=O)c2ccc(C)cc2)CC1	–
990	230	COc1ccc(CN(CC(=O)N2CCC(F)(CN)CC2)c2ccc(C#N)cc2)cc1F	–
40000	–	COc1cc(NS(=O)(=O)c2ccccc2)ccc1-n1nc(C)cc1C	–
30000	9600	Cn1cc2cc(N(CC(=O)N3CCC[C@@H](N)C3)S(=O)(=O)c3ccc(C#N)cc3)ccc2n1	–
15600	6500	Cc1ccc(S(=O)(=O)N(CC(=O)NC2CCNCC2)c2ccc(C#N)cc2)cc1	–
13100	2400	Cc1ccc(S(=O)(=O)N(CC(=O)N2C[C@@H]3C[C@H]2CN3)c2ccc(C#N)cc2)cc1	–
430	–	COc1cc(NS(=O)(=O)c2ccc3c(c2)cc(C)c(=O)n3C)ccc1-n1nc(C)cc1C	Activity [3]: inactive; inhibition [4]: inactive
16400	3200	Cc1ccc(S(=O)(=O)N(CC(=O)N2CC[C@@H](N)C2)c2ccc(C#N)cc2)cc1	–
1300	430	Cc1ccc(CN(CC(=O)N2CCC(N)CC2)c2ccc(C#N)cc2)cc1	–
1000	420	N#Cc1ccc(N(CC(=O)N2CCC(CN)CC2)Cc2cccc(C(N)=O)c2)cc1	–
7600	2600	Cc1ccc(S(=O)(=O)N(CC(=O)N2CCC(N)CC2)c2ccc(C#N)cc2)cc1	–
12600	2900	Cc1ccc(S(=O)(=O)N(CC(=O)N2CCC(N(C)C)CC2)c2ccc(C#N)cc2)cc1	–
400	290	N#Cc1ccc(N(CC(=O)N2CCC(CN)CC2)Cc2ccc(Cl)cc2)cc1	–
210	58	COc1ccc(CN(CC(=O)N2CCC(CN)CC2)c2ccc(C#N)cc2)cc1F	efflux ratio [5]: 58; Papp A→B [6]: 0.26 ×10⁻⁶ cm/s; EC50 [7]: 4100 nM; IC50 [8]: 12400 nM; CLint (Liver): 4.5 µL/min; half-life [9]: 5.08 h
5500	1900	N#Cc1ccc(N(CC(=O)N2CCC(N)CC2)Cc2ccc(C#N)c(F)c2)cc1	–
4400	1800	CC(=O)N1CCc2cc(S(=O)(=O)N(CC(=O)N3CCC(N)CC3)c3ccc(C#N)cc3)ccc21	–
5200	2400	CC(=O)N1CCc2cc(S(=O)(=O)N(CC(=O)N3CCC[C@@H](N)C3)c3ccc(C#N)cc3)ccc21	–

IC50 [1] [nM]	Kd [2] [nM]	SMILES	further results
–	9500	CC(=O)Nc1ccc(S(=O)(=O)Nc2ccc(C#N)cc2)cc1	–
> 150000	90000	Cc1ccc(S(=O)(=O)N(CC(=O)Nc2cccnc2)c2ccc(C#N)cc2)cc1	–
13900	4500	Cc1ccc(S(=O)(=O)N(CC(=O)N2CCC[C@@H](N)C2)c2ccc(C#N)cc2)cc1	–
810	190	COc1ccc(CN(CC(=O)N2CCC(N)CC2)c2ccc(C#N)cc2)cc1F	Papp A→B [6]: 0.44 ×10⁻⁶ cm/s; CLint (Liver): 3.6 µL/min; half-life [9]: 6.42 h
290	110	Cc1ccc(CN(CC(=O)N2CCC(CN)CC2)c2ccc(C#N)cc2)cc1	–
5200	2500	Cc1ccc(S(=O)(=O)N(CC(=O)N2CCC(C)(N)CC2)c2ccc(C#N)cc2)cc1	–
> 30000	> 100000	COc1cc(N(CC(=O)N2CCC(N)CC2)S(=O)(=O)c2ccc3c(c2)CCN3C(C)=O)ccc1-n1nc(C)cc1C	–
22700	4700	Cc1ccc(S(=O)(=O)N(CC(=O)N2CC[C@H](N)C2)c2ccc(C#N)cc2)cc1	–
830	490	N#Cc1ccc(N(CC(=O)N2CCC(CN)CC2)Cc2ccc(C(N)=O)cc2)cc1	–
620	140	Cn1ncc2cc(CN(CC(=O)N3CCC(N)CC3)c3ccc(C#N)cc3)ccc21	–
–	9	Cc1ccc(-c2ncc(OC[C@H]3CCNC3)cc2-c2ccc(C#N)cc2)cc1	Papp A→B [6]: 5.6 ×10⁻⁶ cm/s; Activity (THP-1 [10]): Active; EC50 [7]: 300 nM; Activity (THP-1 [11]): Active; Activity (MV4-11): Active; IC50 [8]: 3200 nM; CLint (Liver): 3.43 µL/min; half-life [9]: 6.73 h
1300	460	N#Cc1ccc(N(CC(=O)N2CCC(CN)CC2)Cc2ccc(F)cc2)cc1	–
83	32	COc1ccc(CN(CC(=O)N2CCC3(CC2)CNC3)c2ccc(C#N)cc2)cc1F	efflux ratio [5]: 58; Papp A→B [6]: 0.09 ×10⁻⁶ cm/s; Activity (THP-1 [10]): Active; EC50 [7]: 670 nM; Activity (THP-1 [11]): Active; Activity (MV4-11): Active; IC50 [8]: 20100 nM; Ratio IC50 (Homo sapiens): 30; CLint (Liver): < 1 µL/min; half-life [9]: > 16.7 h
24300	10300	Cc1ccc(S(=O)(=O)N(CC(=O)N2CCC[C@H](N)C2)c2ccc(C#N)cc2)cc1	–
4100	1100	N#Cc1ccc(N(CC(=O)N2CCC(N)CC2)Cc2ccccc2)cc1	–
1600	> 100000	COc1cc(NS(=O)(=O)c2ccc3c(c2)CCN3C(C)=O)ccc1-n1nc(C)cc1C	–

SMILES	IC50 [1] [nM]	Kd [2] [nM]	further results
Cc1ccc(S(=O)(=O)N(CC(=O)N[C@@H]2CN3CCC2CC3)c2ccc(C#N)cc2)cc1	14200	3500	–
Cc1ccc(S(=O)(=O)N(CC(=O)N[C@H]2CN3CCC2CC3)c2ccc(C#N)cc2)cc1	11900	3600	–
